ChEMBL document CHEMBL3779764, “Identification and Structure-Activity Relationships of Diarylhydrazides as Novel Potent and Selective Human Enterovirus Inhibitors” (J Med Chem, 2016)
The source made the active and inactive calls. The calls are words filed in the database; no cut-off is given here.

Assays:
[1] = Selectivity index, ratio of CC50 for african green monkey Vero cells to EC50 for Enterovirus 71; format: toxicity, cell-based; conditions: read-out: Ratio CC50/EC50
Outline: (§1)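 Selectivity index is CC50/EC50, both taken from MTS-based CPE reduction assays in the same cell line (Vero or RD).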

[2] = Cytotoxicity against african green monkey Vero cells assessed as reduction in cell viability after 24 to 36 hrs by MTS-based CPE reduction assay; conditions: chlorocebus sabaeus
Outline: (§2)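 Noninfected Vero or RD cells exposed to serial compound dilutions under the CPE-assay conditions (37 °C, 24-36 h). Viability measured by MTS/PMS absorbance at 498 nm. CC50 is the concentration causing 50% death of noninfected cells.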

Enterovirus A71 [3] = experiment: Antiviral activity against Enterovirus 71 infected in human RD cells after 24 to 36 hrs by MTS-based CPE reduction assay; format: functional, organism-based; conditions: Enterovirus A, RD; read-out: EC50
Outline: (§3)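 RD cells given serial compound dilutions with EV71. Incubated at 37 °C for 24-36 h until full CPE in the virus control. Viability read by MTS/PMS at 498 nm. EC50 is the concentration giving 50% inhibition of virus-induced CPE. At least three independent experiments.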

RD [4] = experiment: Inhibition of human enterovirus 71 capsid assessed as reduction in viral replication at early stages infected in human RD cells at 20 ug/ml; format: cell-based; conditions: Enterovirus A71
Outline: (§4)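 Time-of-addition test in RD cells infected with EV71 at MOI 0.01. Compound was added at set times relative to infection (0.05 or 20 µg/mL).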

[5] = Selectivity index, ratio of CC50 for human RD cells to EC50 for Enterovirus 71; format: toxicity, cell-based; conditions: read-out: Ratio CC50/EC50; outline: as §1
Enterovirus A71 [6] = experiment: Induction of stabilization of Human enterovirus 71 capsid protein assessed as increase in temperature for achieving equal staining of viral genome at 50 ug/ml by SYBR green fluorescent assay
Outline: (§5)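 SYBR green I and II added at 3× with RNase inhibitor at 1 U/µL. Mixture heated 37–70 °C in 1 °C steps, 2 min each, then cooled to 36 °C for 2 min while fluorescence was read.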

RD [7] = experiment: Cytotoxicity against human RD cells assessed as reduction in cell viability after 24 to 36 hrs by MTS-based CPE reduction assay; format: functional; outline: as §2
Enterovirus A71 [8] = experiment: Antiviral activity against Human enterovirus 71 infected in monkey African green Vero cells by MTS-based CPE reduction assay; format: functional, organism-based; conditions: Enterovirus A, Vero; read-out: EC50
Outline: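 Vero cells (5 × 10^5) seeded, then given serial compound dilutions plus 100 TCID50 EV71. Incubated at 37 °C for 24-36 h until complete CPE in the virus-infected, compound-free control. Viability read by MTS/PMS at 498 nm. EC50 is the concentration inhibiting virus-induced CPE by 50%. At least three repeats.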

Coxsackievirus B1 = experiment: Antiviral activity against Human coxsackievirus B1 infected in african green monkey Vero cells after 24 to 36 hrs by MTS-based CPE reduction assay; format: functional, organism-based; conditions: Enterovirus B
Outline: (§6)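 Vero cells infected with the coxsackievirus B serotype in the presence of serial compound dilutions. CPE reduction read by MTS/PMS absorbance at 498 nm after 24-36 h at 37 °C. EC50 is the concentration giving 50% CPE inhibition. Mean ± standard deviation of at least three independent experiments.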

Coxsackievirus B4 = experiment: Antiviral activity against Human coxsackievirus B4 infected in african green monkey Vero cells by after 24 to 36 hrs MTS-based CPE reduction assay; format: functional, organism-based; conditions: Enterovirus B; outline: as §6
Coxsackievirus B3 = experiment: Antiviral activity against Human coxsackievirus B3 infected in african green monkey Vero cells after 24 to 36 hrs by MTS-based CPE reduction assay; format: functional, organism-based; conditions: Enterovirus B; outline: as §6
Coxsackievirus B2 = experiment: Antiviral activity against Human coxsackievirus B2 infected in african green monkey Vero cells after 24 to 36 hrs by MTS-based CPE reduction assay; format: functional, organism-based; conditions: Enterovirus B; outline: as §6
Coxsackievirus B5 = experiment: Antiviral activity against Human coxsackievirus B5 infected in african green monkey Vero cells after 24 to 36 hrs by MTS-based CPE reduction assay; format: functional, organism-based; conditions: Enterovirus B; outline: as §6
Coxsackievirus B6 = experiment: Antiviral activity against Human coxsackievirus B6 infected in african green monkey Vero cells after 24 to 36 hrs by MTS-based CPE reduction assay; format: functional, organism-based; conditions: Enterovirus B; outline: as §6
Enterovirus A71 [9] = experiment: Antiviral activity against Human enterovirus 71 infected in human RD cells assessed as reduction in virus titer measured during single replication cycle by virus titer assay; format: functional, organism-based
Outline: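 RD cells (5 × 10^4 per well) cultured at 37 °C, 5% CO2. Next day, treated with compound at 0.00042-33.3 µg/mL in 10% FBS, 0.5% DMSO. After 2 h, infected with EV71 at MOI 1. Supernatants serially diluted 10^-1 to 10^-8 onto fresh cells. CPE scored at 72 hpi; TCID50 calculated by Reed-Muench.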

RD [10] = experiment: Inhibition of human enterovirus 71 capsid assessed as reduction in viral replication at early stages infected in human RD cells at 0.05 ug/ml; format: cell-based; conditions: Enterovirus A71; outline: as §4
Enterovirus A71 [11] = experiment: Induction of stabilization of Human enterovirus 71 capsid protein assessed as increase in temperature for achieving equal staining of viral genome at 5 ug/ml by SYBR green fluorescent assay; outline: as §5
RD [12] = experiment: Cytotoxicity against human RD cells infected with human enterovirus 71 measured during a single replication cycle; format: cell-based
Enterovirus A71 [13] = experiment: Antiviral activity against Human enterovirus 71 infected in human RD cells after 24 to 36 hrs; format: functional, organism-based; conditions: Enterovirus A; outline: as §3

EC50 (Enterovirus A71 [13])	SMILES	selectivity ratio [1]	CC50 [2]	EC50 (Enterovirus A71 [3])	inhibition (RD [4])	selectivity ratio [5]	Activity (Enterovirus A71 [6])	CC50 (RD [7])	EC50 (Enterovirus A71 [8])	EC50 (Coxsackievirus B1)	EC50 (Coxsackievirus B4)	EC50 (Coxsackievirus B3)	EC50 (Coxsackievirus B2)	EC50 (Coxsackievirus B5)	EC50 (Coxsackievirus B6)	Activity (Enterovirus A71 [9])	inhibition (RD [10])	Activity (Enterovirus A71 [11])	Activity (RD [12])
	Cc1cc(CCCCCCCOc2ccc(C3=NCCO3)cc2)on1 [DISOXARIL]	7.6	148000 nM	15300 nM	Active	10.9	Active	167000 nM	19500 nM										
	CN(C)c1ccc(C(=O)NNc2c(Br)cccc2Br)cc1	> 6460	> 194000 nM	70 nM		> 2930		> 194000 nM	30 nM	5 nM	340 nM	30 nM	0.5 nM	60 nM	20 nM				
	CN(C)c1ccc(C(=O)NNc2c(Cl)cccc2Cl)cc1	> 12300	> 247000 nM	30 nM		> 8230		> 247000 nM	20 nM	1.3 nM	2570 nM	950 nM	0.9 nM	2270 nM	940 nM	Active	Active	Active	Non-toxic
	CC(C)S(=O)(=O)n1c(N)nc2ccc(/C(=N/O)c3ccccc3)cc21 [ENVIROXIME]	> 1490	> 223000 nM	240 nM		> 950		> 223000 nM	150 nM	750 nM	> 186000 nM	2480 nM	150 nM	120 nM	100 nM				
1420 nM	O=C(c1cccs1)N(Cc1ccc(Br)cc1)c1ccc(F)cc1																		
	CC(C)(C)c1ccc(C(=O)NNc2c(Br)cccc2Br)cc1	> 2350	> 188000 nM	290 nM		> 641		> 188000 nM	80 nM	2610 nM	6520 nM	870 nM	1570 nM	980 nM	920 nM				
